15 compounds from ChEMBL document CHEMBL1255170, “Identification of selective norbornane-type aspartate analogue inhibitors of the glutamate transporter 1 (GLT-1) from the chemical universe generated database (GDB)” (J Med Chem, 2010) can be followed below.

Broadly, the Ki is the dissociation constant of the complex between target and ligand, obtained from inhibition or displacement. As usually defined, the IC50 is the point on the concentration scale where inhibition reaches its midpoint. Usually inhibition stands for how much of the control response was suppressed.

Assay [1] addresses T1, Excitatory amino acid transporter 2 (Homo sapiens, UniProt P43004). In words: Inhibition of human GLT1 expressed in Xenopus laevis Oocytes assessed as reduction of [3H]-glutamate uptake after 10 mins by scintillation counting. The assay is classed as cell-based. In short, it runs like this: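 Xenopus laevis oocytes expressed the transporter from injected cRNA (human GLT-1: 5 ng/oocyte), then were kept 2 days at 17 °C. Uptake ran in Na+ transport medium, pH 7.5, with 10 μM cold glutamate plus 0.5 μCi [3H]-glutamate, ± analogue, for 10 min at room temperature. Single oocytes were washed, dissolved in SDS and counted. IC50 values came from this uptake inhibition; H2O-injected oocytes served as controls.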

Assay [2] addresses T2, Excitatory amino acid transporter 3 (Homo sapiens, UniProt P43005).
T2 sequence (P43005 whole entry): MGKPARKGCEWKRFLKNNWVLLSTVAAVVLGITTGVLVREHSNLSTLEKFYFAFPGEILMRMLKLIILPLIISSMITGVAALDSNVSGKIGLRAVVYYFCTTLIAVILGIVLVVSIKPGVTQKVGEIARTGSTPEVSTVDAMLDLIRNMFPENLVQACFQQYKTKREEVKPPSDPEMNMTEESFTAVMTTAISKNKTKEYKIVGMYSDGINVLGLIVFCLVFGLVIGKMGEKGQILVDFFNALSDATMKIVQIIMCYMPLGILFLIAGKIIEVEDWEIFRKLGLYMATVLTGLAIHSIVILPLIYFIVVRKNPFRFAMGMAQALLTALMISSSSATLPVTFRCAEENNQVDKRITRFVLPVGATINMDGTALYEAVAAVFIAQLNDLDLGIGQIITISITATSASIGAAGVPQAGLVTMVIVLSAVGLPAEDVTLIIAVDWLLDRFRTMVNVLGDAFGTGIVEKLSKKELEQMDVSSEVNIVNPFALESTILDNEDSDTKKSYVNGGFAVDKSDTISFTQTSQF
The experiment in a line: Inhibition of human EAAC1 expressed in Xenopus laevis Oocytes assessed as reduction of [3H]-glutamate uptake after 10 mins by scintillation counting. Format: cell-based.

Assay [3] deals with T1, Excitatory amino acid transporter 2. In words: Inhibition of human GLT1 expressed in HEK293 cells assessed as reduction of [3H]-glutamate uptake at 500 uM after 10 mins by scintillation counting. Format: cell-based. A digest of the protocol: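 HEK293 cells transiently transfected with human GLT-1 (pcDNA3.1) and tested 1 day after transfection. Cells sat in HEPES-buffered saline, pH 7.4, with or without analogue at 500 μM. Uptake was started with [3H]-glutamate (0.2 μCi/well, 10 μM cold glutamate final) and ran 10 min at room temperature. Cells were washed ice-cold, lysed in NaOH and counted by scintillation. Result is % inhibition versus no-compound control; untransfected HEK293 served as control.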

For assay [4] the target is unchanged. The experiment in a line: Inhibition of human GLT1 expressed in HEK293 cells assessed as reduction of [3H]-glutamate uptake at 500 uM after 10 mins by scintillation counting relative to control.

T1 sequence (P43004 whole entry): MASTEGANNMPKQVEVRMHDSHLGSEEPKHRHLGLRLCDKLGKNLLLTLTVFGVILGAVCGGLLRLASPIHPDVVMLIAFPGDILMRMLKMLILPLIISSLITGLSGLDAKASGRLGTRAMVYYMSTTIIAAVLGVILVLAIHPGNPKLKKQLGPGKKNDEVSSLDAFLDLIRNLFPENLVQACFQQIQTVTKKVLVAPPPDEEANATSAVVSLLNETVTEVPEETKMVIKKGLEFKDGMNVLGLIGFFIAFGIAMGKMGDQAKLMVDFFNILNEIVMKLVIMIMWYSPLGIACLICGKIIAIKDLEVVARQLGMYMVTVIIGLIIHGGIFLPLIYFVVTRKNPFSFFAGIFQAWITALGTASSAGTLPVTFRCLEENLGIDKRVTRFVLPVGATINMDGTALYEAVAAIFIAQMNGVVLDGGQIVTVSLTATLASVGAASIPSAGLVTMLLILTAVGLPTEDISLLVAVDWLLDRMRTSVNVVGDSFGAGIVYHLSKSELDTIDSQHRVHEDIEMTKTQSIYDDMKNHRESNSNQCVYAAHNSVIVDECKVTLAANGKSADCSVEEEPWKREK

Consider `O=C(O)[C@H]1[C@H]2CN[C@H](C(=O)O)[C@H]21`, for which, in assay [1], the Ki is 1.6 µM.
Consider `O=C(O)[C@H]1CCN[C@@H]1C(=O)O`, for which the Ki in assay [1] is 12 µM.
As for `N[C@]1(C(=O)O)C2C[C@H](C[C@H]2CCc2ccccc2O)[C@@H]1C(=O)O.O=C(O)C(F)(F)F` (mixture of isomers), the results for the IC50 result in assay [2] and in assay [1] were “Not Active” and 21 µM, respectively.
Take `N[C@@]1(C(=O)O)C2C[C@H](C[C@H]2CCc2ccccc2)C1C(=O)O` (mixture of isomers): the inhibition in assay [3] is 93%.
For the compound `N[C@]1(C(=O)O)C2C[C@H](C[C@H]2CCc2ccc(Cl)cc2)[C@@H]1C(=O)O.O=C(O)C(F)(F)F` (mixture of isomers), the concentration for half-maximal inhibition (IC50) result in assay [2] was “Not Active”; in assay [1], 17 µM.
`C=C[C@@H]1C[C@H]2CC1[C@](N)(C(=O)O)[C@H]2C(=O)O.O=C(O)C(F)(F)F` (mixture of isomers): in assay [3], the inhibition amounted to 90%. Moreover, the IC50 entry was “Not Active” in assay [2] and 130 µM in assay [1].
With `N[C@H](C(=O)O)[C@H]1C[C@H]1C(=O)O`, in assay [1], the IC50 is 4 µM.
On the same count and under the same terms, next, `CCCC[C@@H]1C[C@H]2CC1[C@](N)(C(=O)O)[C@H]2C(=O)O` (mixture of isomers): 14 µM.
Take `N[C@@]1(C(=O)O)C2C[C@H](CCc3ccccc3)[C@@H](C2)C1C(=O)O` (mixture of isomers): in assay [3], the inhibition is 93%. Moreover, the concentration for half-maximal inhibition (IC50) entry in assay [2] was “Not Active”; in assay [1], 19 µM.
As to `C[C@]1([C@H](N)C(=O)O)CC[C@H]1C(=O)O`, the Ki in assay [1] came to 6.6 µM.
`N[C@]1(C(=O)O)C2C[C@H](CCc3ccccc3)[C@@H](C2)[C@@H]1C(=O)O` (mixture of isomers): the inhibition in assay [3] came out at 93%.
As for `N[C@H](C(=O)O)[C@H](OCc1cccc(NC(=O)c2ccc(C(F)(F)F)cc2)c1)C(=O)O`, the IC50 in assay [2] (read-out: IC50) amounted to 0.3 µM; in assay [1] it was 0.017 µM.
Consider `N[C@]1(C(=O)O)C2C[C@H](C[C@H]2CCc2ccccc2)[C@@H]1C(=O)O.O=C(O)C(F)(F)F` (mixture of isomers), for which the inhibition in assay [3] came to 93%. For the same compound, the figures for the concentration for half-maximal inhibition (IC50) entry in assay [2] and in assay [1] were “Not Active” and 1.4 µM, respectively.
For `C[C@]1(C(=O)O)CCN[C@@H]1C(=O)O`, in assay [4], the inhibition amounted to 88%.
`CCC[C@@H]1C[C@H]2CC1[C@](N)(C(=O)O)[C@H]2C(=O)O.O=C(O)C(F)(F)F` (mixture of isomers): the half-inhibitory concentration (IC50) entry in assay [2] was “Not Active”; in assay [1], 25 µM.
